pIC50: −log10 of the molar value. Calls of active or inactive are those of the source. No cut-off for these calls is given here.
How the values were obtained:
[1] = target: T1, Tubulin (Homo sapiens) (UniProt P68371+Q9H4B7+P0DPH7+P68366+Q13509+Q71U36+P04350+Q3ZCM7+P07437+P68363+Q9BQE3+Q6PEY2+Q13885+Q9BVA1+Q9BUF5); experiment: Inhibition of tubulin polymerization in human SKOV3 cells assessed as perturbation in cytoskeleton structure at 1 uM after 24 hrs by Hoechst 33258/FITC staining-based flow cytometric analysis; format: cell-based
In short: (§1)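 Cells seeded at 12.5 × 10^4 per well and exposed to 1 µM compound for 24 h. Nuclei were stained with Hoechst 33258 (10 µg/mL, 30 min, 37 °C), then fixed in 4% formaldehyde/PBS (15 min, RT). Cells were permeabilized with 1% Triton X-100, blocked with 2% BSA/PBS for 1 h, and incubated with anti-α-tubulin-FITC (1:50) overnight at 4 °C. Imaged by fluorescence microscopy.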

[2] = target: T1, Tubulin (Homo sapiens); experiment: Inhibition of tubulin polymerization in human SKOV3 cells assessed as perturbation in cytoskeleton structure at 1 uM after 24 hrs by ELISA; format: cell-based
[3] = tested on: HaCaT; experiment: Cell cycle arrest in human HaCaT cells assessed as accumulation of cells at G2/M phase at 0.1 to 1 uM after 24 hrs by propidium iodide staining-based FACS analysis
In short: (§2)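 Cells were seeded at 5 × 10^5 per well in DMEM with 10% FBS and left overnight, then exposed to 0.1, 0.5 or 1 µM for 24 h. DMSO served as the negative control and 50 nM camptothecin as the positive control. Cells were trypsinized, fixed in 70% ethanol for 30 min at 4 °C, stained with 50 µg/mL PI plus 100 µg/mL RNase A for 30 min in the dark, and analysed by flow cytometry. Results are mean ± SD of three experiments, compared by ANOVA with Dunnett's test.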

[4] = tested on: A-431; experiment: Cytotoxicity against human A431 cells after 48 hrs by MTT assay; format: functional, cell-based; conditions: A-431, 48 h
In short: (§3)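 Cells in DMEM with 10% FBS were plated at 2 × 10^4 per well and left overnight, then treated for 48 h at 0.6–20 µM (six concentrations) from 10 mM DMSO stocks. MTT was added for 2 h, and formazan was dissolved in DMSO and read at 570 nm. Viability was expressed as % of control, with IC50 taken from dose-response curves. Results are mean ± SD of three independent experiments.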

[5] = target: T1, Tubulin (Homo sapiens); experiment: Inhibition of tubulin polymerization in human HeLa cells assessed as perturbation in cytoskeleton structure at 1 uM after 24 hrs by ELISA; format: cell-based
[6] = tested on: MCF7; experiment: Induction of apoptosis in human MCF7 cells after 24 hrs by FITC Annexin V/propidium iodide staining-based FACScan flow cytometric analysis; format: functional, cell-based
In short: (§4)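 After 24 h of compound exposure, 1 × 10^6 cells were labelled with annexin V-FITC and PI for 15 min at 25 °C in the dark. They were read on a FACScan with 488 nm excitation, detecting FITC at 525 nm and PI at 620 nm. Results are mean ± SD of three independent experiments, with Dunnett's test against control.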

[7] = tested on: MCF7; experiment: Cell cycle arrest in human MCF7 cells assessed as accumulation of cells at G2/M phase at 0.1 to 1 uM after 24 hrs by propidium iodide staining-based FACS analysis; format: functional; in short: as §2
[8] = target: T1, Tubulin (Homo sapiens); experiment: Inhibition of tubulin polymerization in human SKOV3 cells assessed as micronuclei formation at 1 uM after 24 hrs by Hoechst 33258/FITC staining-based flow cytometric analysis; format: cell-based; in short: as §1
[9] = tested on: MDA-MB-231; experiment: Cell cycle arrest in human MDA-MB-231 cells assessed as accumulation of cells at G2/M phase at 0.1 to 1 uM after 24 hrs by propidium iodide staining-based FACS analysis; format: functional; in short: as §2
[10] = target: T1, Tubulin (Homo sapiens); experiment: Inhibition of tubulin polymerization in human HeLa cells assessed as micronuclei formation at 1 uM after 24 hrs by Hoechst 33258/FITC staining-based […] analysis; format: cell-based; in short: as §1
[11] = tested on: A-431; experiment: Induction of apoptosis in human A431 cells after 24 hrs by FITC Annexin V/propidium iodide staining-based FACScan flow cytometric analysis; format: functional, cell-based; in short: as §4
[12] = target: T1, Tubulin (Homo sapiens); experiment: Inhibition of tubulin polymerization in human MCF7 cells assessed as micronuclei formation at 1 uM after 24 hrs by ELISA; format: cell-based
[13] = target: T1, Tubulin (Homo sapiens); experiment: Inhibition of tubulin polymerization in human MDA-MB-231 cells assessed as micronuclei formation at 1 uM after 24 hrs by ELISA; format: cell-based
[14] = target: T1, Tubulin (Homo sapiens); experiment: Inhibition of tubulin polymerization in human MCF7 cells assessed as perturbation in cytoskeleton structure at 1 uM after 24 hrs by ELISA; format: cell-based
[15] = target: T1, Tubulin (Homo sapiens); experiment: Inhibition of tubulin polymerization in human MCF7 cells assessed as perturbation in cytoskeleton structure at 1 uM after 24 hrs by Hoechst 33258/FITC staining-based flow cytometric analysis; format: cell-based; in short: as §1
[16] = target: T1, Tubulin (Homo sapiens); experiment: Inhibition of tubulin polymerization in human MDA-MB-231 cells assessed as perturbation in cytoskeleton structure at 1 uM after 24 hrs by Hoechst 33258/FITC staining-based flow cytometric analysis; format: cell-based
[17] = tested on: MCF7; experiment: Cytotoxicity against human MCF7 cells after 48 hrs by MTT assay; format: functional, cell-based; conditions: MCF7, 48 h; in short: as §3
[18] = target: T1, Tubulin (Homo sapiens); experiment: Inhibition of tubulin polymerization in human A431 cells assessed as perturbation in cytoskeleton structure at 1 uM after 24 hrs by Hoechst 33258/FITC staining-based flow cytometric analysis; format: cell-based
[19] = target: T1, Tubulin (Homo sapiens); experiment: Inhibition of tubulin polymerization in human HeLa cells assessed as perturbation in cytoskeleton structure at 1 uM after 24 hrs by Hoechst 33258/FITC staining-based flow cytometric analysis; format: cell-based
[20] = tested on: SK-OV-3; experiment: Induction of apoptosis in human SKOV3 cells after 24 hrs by FITC Annexin V/propidium iodide staining-based FACScan flow cytometric analysis; format: functional, cell-based; in short: as §4
[21] = tested on: HeLa; experiment: Cytotoxicity against human HeLa cells after 48 hrs by MTT assay; format: functional, cell-based; in short: as §3
[22] = tested on: Tubulin; experiment: Inhibition of tubulin polymerization in human HaCaT cells assessed as perturbation in cytoskeleton structure at 1 uM after 24 hrs by ELISA; format: cell-based
[23] = tested on: SK-OV-3; experiment: Cytotoxicity against human SKOV3 cells after 48 hrs by MTT assay; format: functional, cell-based; conditions: SK-OV-3, 48 h; in short: as §3
[24] = target: T1, Tubulin (Homo sapiens); experiment: Inhibition of tubulin polymerization in human A431 cells assessed as micronuclei formation at 1 uM after 24 hrs by Hoechst 33258/FITC staining-based flow cytometric analysis; format: cell-based
[25] = target: T1, Tubulin (Homo sapiens); experiment: Inhibition of tubulin polymerization in human MDA-MB-231 cells assessed as micronuclei formation at 1 uM after 24 hrs by Hoechst 33258/FITC staining-based flow cytometric analysis; format: cell-based
[26] = target: T1, Tubulin (Homo sapiens); experiment: Inhibition of tubulin polymerization in human HeLa cells assessed as micronuclei formation at 1 uM after 24 hrs by ELISA; format: cell-based
[27] = tested on: A549; experiment: Cytotoxicity against human A549 cells after 48 hrs by MTT assay; format: functional, cell-based; conditions: A549, 48 h
[28] = Inhibition of porcine tubulin polymerization after 1 hr by spectrophotometric analysis; parameters: species or system Sus scrofa
In short: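 Polymerization was started by shifting from 4 °C to 37 °C, and absorbance was followed at 37 °C for 60 min. The vehicle served as control.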

[29] = tested on: HeLa; experiment: Induction of apoptosis in human HeLa cells after 24 hrs by FITC Annexin V/propidium iodide staining-based FACScan flow cytometric analysis; format: functional, cell-based; in short: as §4
[30] = tested on: HaCaT; experiment: Cytotoxicity against human HaCaT cells after 48 hrs by MTT assay; format: cell-based; in short: as §3

Row | inhibition [1] | inhibition [2] | inhibition [5] | inhibition [14] | inhibition [15] | inhibition [16] | inhibition [18] | inhibition [19] | SMILES | Activity [3] | pIC50 [4] | Activity [6] | Activity [7] | inhibition [8] | Activity [9] | inhibition [10] | Activity [11] | inhibition [12] | inhibition [13] | pIC50 [17] | Activity [20] | also measured
1 | Active | Active | Active | Active | Active | Active | Active | Active | COc1ccc(-c2ocnc2-c2cc(Br)c(OC)c(OC)c2)cc1SC | Toxic | 6.37 | Dose-dependent effect | Active | Active | Active | Active | Dose-dependent effect | Active | Active | 5.56 | Dose-dependent effect | pIC50 [21]: 6.20; inhibition (INH) [22]: Active; pIC50 [23]: 5.94; inhibition [24]: Active; inhibition [25]: Active; inhibition [26]: Active; pIC50 [27]: < 4.70; pIC50 [28]: 6.07; Activity [29]: Dose-dependent effect; pIC50 [30]: 6.28
2 | Active | Active | Active | Active | Active | Active | Active | Active | COc1ccc(-c2ocnc2-c2cc(OC)c(SC)c(OC)c2)cc1O | Toxic | 6.60 | Dose-dependent effect | Active | Active | Active | Active | Dose-dependent effect | Active | Active | 6.35 | Dose-dependent effect | pIC50 [21]: 8.05; inhibition (INH) [22]: Active; pIC50 [23]: 6.60; inhibition [24]: Active; inhibition [25]: Active; inhibition [26]: Active; pIC50 [27]: < 4.70; pIC50 [28]: 5.98; Activity [29]: Dose-dependent effect; pIC50 [30]: 6.49

Reference: ChEMBL document CHEMBL4145466, “Design, synthesis, and biological evaluation of novel combretastatin A-4 thio derivatives as microtubule targeting agents” (Eur J Med Chem, 2018)
